ChEMBL document CHEMBL1144433, “1-Amino-1,2,3,4-tetrahydronaphthalene-2-carboxylic acid as a Tic mimetic: application in the synthesis of potent human melanocortin-4 receptor selective agonists” (Bioorg Med Chem Lett, 2005)

Columns and labels:
[1] = biological target: Melanocortin receptor 4 (Homo sapiens, UniProt P32245); assay: Concentration required for 50% inhibition by displacement of [125I]NDP-alpha-MSH of human MC4R expressed in CHO cells; assay type: cell-based
In short: (§1)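 Competition binding against [125I]-NDP-α-MSH at human melanocortin receptors expressed in CHO cells. Values are means ± standard error from at least three determinations.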

[2] = biological target: Melanocortin receptor 3 (Homo sapiens, UniProt P41968); assay: Concentration required for 50% inhibition by displacement of [125I]NDP-alpha-MSH of human MC3R expressed in CHO cells; assay type: cell-based
[3] = biological target: Melanocortin receptor 5 (Homo sapiens, UniProt P33032); assay: Concentration required for 50% inhibition by displacement of [125I]NDP-alpha-MSH of human MC5R expressed in CHO cells; assay type: cell-based; in short: as §1
[4] = biological target: Melanocyte-stimulating hormone receptor (Homo sapiens, UniProt Q01726); assay: Concentration required for 50% inhibition by displacement of [125I]NDP-alpha-MSH of human MC1R expressed in CHO cells; assay type: cell-based
[5] = Pharmacokinetic parameter F studied in rat; assay type: ADME, organism-based; details: in vivo
In short: (§2)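 Sprague–Dawley rats were dosed with a EtOH/PEG/water (1:4:5) solution, 1 mg/kg iv and 4 mg/kg po. F, clearance, Vdss and t1/2 were derived from these doses.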

[6] = Pharmacokinetic parameter max half life studied in dog; assay type: ADME, organism-based, Canis lupus familiaris; details: in vivo
In short: (§3)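 Beagle dogs were dosed with a solution in EtOH/PEG/water (1:4:5), 0.5 mg iv and 2.0 mg/kg po. F, clearance, Vdss, t1/2 and tmax were derived from these doses.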

[7] = Pharmacokinetic parameter Cl(clearance) studied in dog; assay type: ADME, organism-based, Canis lupus familiaris; details: in vivo; in short: as §3
[8] = Pharmacokinetic parameter Vdss studied in rat; assay type: ADME, organism-based; details: in vivo, read-out: Vdss; in short: as §2
[9] = Pharmacokinetic parameter F studied in dog; assay type: ADME, organism-based, Canis lupus familiaris; details: in vivo; in short: as §3
[10] = Pharmacokinetic parameter Vdss studied in dog; assay type: ADME, organism-based, Canis lupus familiaris; details: in vivo, read-out: Vdss; in short: as §3
[11] = Pharmacokinetic parameter Cl(clearance) studied in rat; assay type: ADME, organism-based; details: in vivo; in short: as §2
[12] = Pharmacokinetic parameter hal life studied in rat; assay type: ADME, organism-based; details: in vivo; in short: as §2
[13] = Pharmacokinetic parameter hal life studied in dog; assay type: ADME, organism-based, Canis lupus familiaris; details: in vivo; in short: as §3

Melanocyte-stimulating hormone receptor, sequence (Q01726 whole entry): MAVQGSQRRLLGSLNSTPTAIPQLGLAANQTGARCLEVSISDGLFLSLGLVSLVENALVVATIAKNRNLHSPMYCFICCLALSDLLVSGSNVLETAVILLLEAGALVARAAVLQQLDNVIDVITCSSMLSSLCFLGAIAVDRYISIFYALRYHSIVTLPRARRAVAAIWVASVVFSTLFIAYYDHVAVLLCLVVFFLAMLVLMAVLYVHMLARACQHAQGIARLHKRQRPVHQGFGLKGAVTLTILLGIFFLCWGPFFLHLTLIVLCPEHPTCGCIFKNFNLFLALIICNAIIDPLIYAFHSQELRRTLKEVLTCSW
Melanocortin receptor 4, sequence (P32245 whole entry): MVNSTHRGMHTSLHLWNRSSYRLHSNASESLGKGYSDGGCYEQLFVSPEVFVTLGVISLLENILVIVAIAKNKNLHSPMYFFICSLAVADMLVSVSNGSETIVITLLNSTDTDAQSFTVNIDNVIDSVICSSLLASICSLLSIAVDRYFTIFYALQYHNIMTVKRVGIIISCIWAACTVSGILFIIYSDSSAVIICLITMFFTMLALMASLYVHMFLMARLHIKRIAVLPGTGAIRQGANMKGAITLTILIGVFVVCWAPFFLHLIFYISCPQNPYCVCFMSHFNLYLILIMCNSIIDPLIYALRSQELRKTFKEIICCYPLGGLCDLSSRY
Melanocortin receptor 5, sequence (P33032 whole entry): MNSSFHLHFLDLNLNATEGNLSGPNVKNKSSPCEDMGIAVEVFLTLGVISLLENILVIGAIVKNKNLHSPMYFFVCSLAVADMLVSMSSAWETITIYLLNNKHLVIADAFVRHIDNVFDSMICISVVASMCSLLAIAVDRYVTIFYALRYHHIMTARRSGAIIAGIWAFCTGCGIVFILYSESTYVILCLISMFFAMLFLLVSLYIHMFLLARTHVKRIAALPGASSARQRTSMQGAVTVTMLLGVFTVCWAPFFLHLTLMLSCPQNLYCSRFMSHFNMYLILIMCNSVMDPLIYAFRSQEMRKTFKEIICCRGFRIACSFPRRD
Melanocortin receptor 3, sequence (P41968 whole entry): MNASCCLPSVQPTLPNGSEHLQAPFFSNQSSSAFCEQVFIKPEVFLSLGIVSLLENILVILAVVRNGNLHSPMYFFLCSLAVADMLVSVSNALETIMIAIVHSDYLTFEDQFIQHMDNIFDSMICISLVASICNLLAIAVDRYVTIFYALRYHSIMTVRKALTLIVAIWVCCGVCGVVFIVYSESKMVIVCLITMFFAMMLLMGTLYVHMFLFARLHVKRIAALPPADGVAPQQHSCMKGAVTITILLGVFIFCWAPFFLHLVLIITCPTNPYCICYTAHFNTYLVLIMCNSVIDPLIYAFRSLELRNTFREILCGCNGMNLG

SMILES	IC50 [1] [nM]	IC50 [2] [nM]	IC50 [3] [nM]	IC50 [4] [nM]	bioavailability [5] [%]	Tmax [6] [h]	clearance [7] [mL/min/kg]	Vd [8] [L/kg]	bioavailability [9] [%]	Vd [10] [L/kg]	clearance [11] [mL/min/kg]	half-life [12] [min]	half-life [13] [min]
CC(C)(C)NC(=O)C1(C2CCCCC2)CCN(C(=O)[C@@H](Cc2ccc(Cl)cc2)NC(=O)C2CCCc3ccccc3C2N)CC1 (some centres undefined)	1.1	97	54	220	–	–	–	–	–	–	–	–	–
CC(C)(C)NC(=O)C1(C2CCCCC2)CCN(C(=O)[C@@H](Cc2ccc(Cl)cc2)NC(=O)[C@@H]2CCc3ccccc3[C@@H]2N)CC1	0.77	32	24	980	–	–	–	–	–	–	–	–	–
CC(C)(C)NC(=O)C1(C2CCCCC2)CCN(C(=O)[C@@H](Cc2ccc(Cl)cc2)NC(=O)[C@H]2CCc3ccccc3[C@H]2N)CC1	0.37	120	64	530	11	2	11	3.9	42	2.9	35	120	204

The remaining molecules from weak to strong by IC50 [1], led by results:

IC50 [1] [nM]	IC50 [2] [nM]	IC50 [3] [nM]	IC50 [4] [nM]	bioavailability [5] [%]	Tmax [6] [h]	clearance [7] [mL/min/kg]	Vd [8] [L/kg]	bioavailability [9] [%]	Vd [10] [L/kg]	clearance [11] [mL/min/kg]	half-life [12] [min]	half-life [13] [min]	SMILES
1.9	83	34	1400	–	–	–	–	–	–	–	–	–	CC(C)(C)NC(=O)C1(C2CCCCC2)CCN(C(=O)[C@@H](Cc2ccc(Cl)cc2)NC(=O)C2Cc3ccccc3C2N)CC1 (some centres undefined)
1.1	170	31	620	–	–	–	–	–	–	–	–	–	CC(C)(C)NC(=O)C1(C2CCCCC2)CCN(C(=O)[C@@H](Cc2ccc(Cl)cc2)NC(=O)[C@H]2CCc3ccccc3[C@@]2(C)N)CC1
